The target in series [1] is T1, Cellular tumor antigen p53 (Homo sapiens, UniProt P04637). Put plainly: Activation of p53 in human NUGC4 cells assessed as change in BTG2 mRNA level at 60 uM after 18 hrs by RT-PCR method relative to control. The format is cell-based. The note with it: read-out: FC. The procedure, abridged:
(§1)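 p53 signaling qPCR array of 84 p53-pathway genes. Cells were treated in 6-well plates for 18 h with 0.5% DMSO in compound and control samples. Total RNA was extracted and fold-changes were obtained by the ΔΔCt method against untreated control, with β2-microglobulin (B2M) as housekeeping gene. Two independent biological replicates per cell line.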

Series [2] is described as follows: Solubility of the compound in water. The format is physicochemical. Particulars: buffer.
Series [3] concerns the target T1, Cellular tumor antigen p53. Put plainly: Activation of p53 in human NUGC4 cells assessed as change in MLH1 mRNA level at 60 uM after 18 hrs by RT-PCR method relative to control. The note with it: read-out: FC. The format is cell-based. The procedure, abridged:
as §1

The target in series [4] is T1, Cellular tumor antigen p53. As to the kind of experiment: Activation of p53 in human NUGC4 cells assessed as change in CCNH mRNA level at 60 uM after 18 hrs by RT-PCR method relative to control. Particulars: read-out: FC. The format is cell-based. In a few lines:
as §1

Series [5] concerns Cellular tumor antigen p53 (Homo sapiens), P04637 [Y220C]. Put plainly: Activation of p53 Y220C mutant in human NUGC3 cells assessed as change in TNF mRNA level at 60 uM after 18 hrs by RT-PCR method relative to control. The format is cell-based. The procedure, abridged:
(§2)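 p53 signalling qPCR array covering 84 p53 pathway genes. Cells were exposed for 18 h, and compound and control wells both held 0.5% DMSO. Total RNA was extracted and purified. Fold-changes were calculated by the ΔΔCt method against the untreated sample, with β2-microglobulin (B2M) as the housekeeping gene. Each cell line was run in two independent biological replicates.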

Series [6] shares this test system. As to the kind of experiment: Activation of p53 Y220C mutant in human NUGC3 cells assessed as change in BRCA2 mRNA level at 60 uM after 18 hrs by RT-PCR method relative to control. The format is cell-based. In a few lines: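 p53 signalling qPCR array covering 84 genes. Cells were exposed for 18 h, with 0.5% DMSO in both compound and control samples. Total RNA was extracted and purified. Fold-changes were calculated by ΔΔCt using β2-microglobulin (B2M) as the housekeeping gene. Two independent biological replicates were run per cell line.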

Series [7] shares this test system. As to the kind of experiment: Activation of p53 Y220C mutant in human NUGC3 cells assessed as change in PTEN mRNA level at 60 uM after 18 hrs by RT-PCR method relative to control. The format is cell-based. In a few lines:
as §2

For series [8] the test system is unchanged. Put plainly: Activation of p53 Y220C mutant in human NUGC3 cells assessed as change in PIDD1 mRNA level at 60 uM after 18 hrs by RT-PCR method relative to control. The format is cell-based. In a few lines:
as §2

Regarding `CCNC(=O)c1c(O)c(I)c(-n2cccc2)c2sc(N(CC)CC)nc12`, the fold induction at 60 µM in series [1] turned out to be 0.6; in series [3], 1; in series [4], 0.9. In series [2], the solubility result is recorded as “Insoluble”. Also, the fold change (FC) in series [5] is 5.6; in series [6] it was 0.9; in series [7], 1.1; in series [8], 1.2.

The record behind these values is ChEMBL document CHEMBL4152234, “Aminobenzothiazole derivatives stabilize the thermolabile p53 cancer mutant Y220C and show anticancer activity in p53-Y220C cell lines” (Eur J Med Chem, 2018).
